GASC-1 inh = inhibitors of human GASC-1 (JMJD2C) demethylase; inhibition, % at 2.35 µM; AID 2099; GST-JMJD2C(1-420) H3K9me3 demethylation, DELFIA europium; 0.069% of 330,000 active; Q9H3R0;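 active = more than half of a compound's replicate wells show inhibition beyond 50%, single wells judged on their own value; inconclusive = some, but no more than half, of replicates pass 50% inhibition; inactive = no replicate passes 50% inhibition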;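 note: signal counts dimethyl H3K9 product captured on neutravidin plate; 0% = median of DMSO wells and 100% = 0.3 times that DMSO median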
FXN GAA850 act = activators of GAA850 frataxin (FXN) promoter | activation, % at 6 µM | 0.56% of 360,000 active | AID 540364 | HEK293 lucGAA850 FXN promoter luciferase reporter, 24 h; percent of 10 µM SAHA response;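 active = activation above the average of all compounds screened plus 3 SD, cutoff fixed separately per campaign, cut at about 7.5% in these data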;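 note: 0% = DMSO wells and 100% = 10 µM SAHA wells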
SR-BI HDL uptake = mouse SR-BI HDL lipid transfer inhibition | inhibition, % at 12.5 µM | ldlA[mSR-BI] CHO cells, DiI-HDL uptake fluorescence, 3 h | 0.96% of 320,000 active | Q61009;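 active = mean replicate inhibition of at least 70% and a set share of replicates each scoring 70 or more; inconclusive = meets just one of the two criteria; inactive = fails both criteria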;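 note: 0% = median of neutral control wells and 100% = median of positive control wells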
AHR activator = human AHR activation | 2.5% of 320,000 active | AHR-responsive luciferase reporter cells, luminescence | activation, % at 5 µM; in the data active = activation above about 47%;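 note: 0% = vehicle wells and 100% = reference agonist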
SR-BI uptake up = activators of SR-BI mediated HDL lipid uptake. CHO ldlA[mSR-BI] cells, DiI-HDL uptake fluorescence, 3 h; 100 = double the neutral-control signal. activation, % at 12.5 µM. 0.096% of 320,000 active;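 active = mean replicate activation of at least 60% and every replicate at or above 60%; inconclusive = mean or all-replicate condition met, but not both; inactive = mean below 60% and not all replicates reaching 60%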;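 note: 0% = median plate neutral-control signal and 100% = twice that signal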
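Test system: SR-BI-overexpressing, LDLR-lacking CHO cells. Measured by: DiI fluorescence, bottom read. Medium: Ham's F12 with 0.5% BSA, HEPES 25 mM, pH 7.4. Timing: 3 h uptake period with compound, 37 °C.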
AHR act cf = human AHR activation, confirmation. activation, % at 9 µM. human cells, AHR-responsive luciferase reporter, luminescence. AID 2845. 87% of 2,300 active. shares compounds with AHR activator; in the data active = activation above about 49%;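 note: HepG2 hepatoma cells carrying a DRE-driven firefly luciferase reporter; 0% = vehicle wells and 100% = reference agonist wells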
PXR act counter = counter-screen for AHR activators: human PXR activators; AID 434939; activation, % at 11.6 µM; shares compounds with AHR activator; cell-based PXR reporter, luciferase luminescence; 88% of 2,300 active; in the data active = activation above about 11%;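 note: human hepatoma DPX-2 cells expressing full-length human PXR; 0% = DMSO and 100% = reference agonist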
* marks the source's active call; other numbers are inactive results; i = inactive; ? = inconclusive; . = no result shown. Only some compounds are listed: those with a hit (about 3.7% of all), similar ones and a draw of the others.

SMILES	GASC-1 inh	FXN GAA850 act	SR-BI HDL uptake	AHR activator	SR-BI uptake up	AHR act cf	PXR act counter
Cc1cc(C)cc(Nc2nc3c([nH]2)c(=O)n(C)c(=O)n3C)c1	-13	-1	8	95*	0	38	27*
COc1ccc(N2C(=O)C3C4C=CC(c5ccccc5)(C3C2=O)C2C(=O)N(c3ccc(OC)cc3)C(=O)C42)cc1 (stereo not given)	0	3	51	0	-51	.	.
COC(=O)c1ccccc1NC(=O)CSc1n[nH]c(-c2ccco2)n1	9	4	.	0	.	.	.
OCC(O)C(O)C(O)c1cnn(-c2ccccc2)n1 (stereo not given)	.	1	-24	.	24	.	.
CCOc1ccccc1NC(=O)C(NC(=O)C1CCC(C)CC1)C(C)C (stereo not given)	-1	1	.	3	.	.	.
COc1cc(NC(=O)C/C(C)=N/NC(=O)C(OC)c2ccccc2)c(OC)cc1Cl (stereo not given)	-9	0	52	105*	-52	24	10
COc1ccc(Cl)cc1NCCC(O)c1ccc(F)cc1 (stereo not given)	-1	1	35	89*	-35	21	40*
Cn1c(SCC(=O)NCCc2ccccc2)nc2c([nH]c3ccccc32)c1=O	5	5	18	118*	-18	91*	115*
Cc1ccccc1OCC(=O)N/N=C/c1ccccn1	-6	0	-27	81*	27	29	9
Cc1cccc(NC(=O)c2sc3nc(C)nc(N4CCOCC4)c3c2C)c1	.	0	.	.	.	.	.
S=C(N/N=C/c1ccccc1Cl)Nc1cccc(Cl)c1Cl	-22	-2	50	118*	-50	103*	30*
CC(=O)N/N=C/c1c(C)[nH]n(-c2ccccc2)c1=O	-7	0	-4	37	4	.	.
CCOc1cc(C(=O)NCc2ccccc2)ccc1OCC(=O)N1CCOCC1	-12	1	-7	1	7	.	.
Nc1c(-c2n[nH]c(=S)n2-c2ccc(Cl)cc2Cl)cnn1-c1ccccc1	-31	2	-15	4	15	.	.
COC(=O)c1cc(C(=O)Nc2nnc(C3CC3)s2)cc([N+](=O)[O-])c1	-6	0	10	81*	-10	83*	.
O=C(N/N=C\c1ccccc1)c1sccc1-n1cccc1	-2	2	30	82*	-30	127*	25*
O=c1c2cc(Br)ccc2nc(-c2cccc(C(F)(F)F)c2)n1O	2	0	38	22	-38	.	.
O=c1[nH]c(Sc2ccc([N+](=O)[O-])cc2[N+](=O)[O-])nc2ccccc12	-44	4	8	88*	-8	41	26*
CC(C)(C=O)C1=CC(=O)c2ccccc2C1=O	5	0	11	83*	-11	112*	26*
O=C(Nc1ccc(Cl)cc1F)c1ccc2c(c1)C(=O)N(Cc1ccncc1)C2=O	-7	0	.	99*	.	94*	11*
O=S1(=O)[C@H]2C[C@@H]3C=C[C@@]2(CN1Cc1cccc(F)c1)O3	-12	1	19	3	-19	.	.
COc1ccccc1N1CCN(c2cc(=O)n(-c3ccc(Cl)cc3)c(=O)[nH]2)CC1	3	3	-8	-2	8	.	.
O=C(NCCN1CCOCC1)c1cc(-c2ccc(F)cc2)on1	2	6	-12	19	12	.	.
Cc1nnc(Nc2ccccn2)c2ccccc12	-1	-1	-14	148*	14	143*	58*
O=C(Nc1ccccc1C(=O)Nc1ccccc1)c1cccs1	7	-1	6	92*	-6	89*	30*
SMILES	GASC-1 inh	FXN GAA850 act	SR-BI HDL uptake	AHR activator	SR-BI uptake up	AHR act cf	PXR act counter
CCNC(=S)NN=C1c2ccccc2-c2ccccc21	3	2	38	45	-38	.	.
Cc1c(C(=O)Nc2nnc(C3CC3)s2)oc2ccccc12	14	6	-7	111*	7	136*	55*
Cc1ccc(NC(=S)Nc2cccc3ccccc23)cc1F	9	3	24	84*	-24	75*	112*
CC(C)N1CCN(C2CSCCSC2)CC1CCO (stereo not given)	2	0	-27	1	27	.	.
Brc1ccc(Nc2nc(-c3cccnc3)cs2)cc1	11	7	48	41	-48	.	.
COc1ccc(N(CCCN2C(=O)c3cccc4cccc(c34)C2=O)C(=O)c2cccs2)cc1	7	3	24	100*	-24	140*	93*
O=S(=O)(CC(CN1CCCC1)N1CCCC1)c1ccc2ccccc2c1 (stereo not given)	-18	-3	-10	2	10	.	.
CC(C)C[C@H]1CNC(=S)N1CC1CCCN1C[C@H](CC(C)C)N1C[C@H](Cc2ccc(O)cc2)N(CC2CCCCC2)C1=S (stereo not given in full)	.	1	-26	.	26	.	.
CC(=O)c1c(C)[nH]c(C(=O)Nc2cc(C)ccc2C)c1C	-1	0	17	118*	-17	93*	38*
O=c1nc2sc3ccccc3n2c(=O)n1-c1cccc(Cl)c1	-2	5	-6	81*	6	115*	33*
Cc1ccc2c(c1)N(CC(=O)NC1CCCCC1)C(=O)c1cccnc1O2	-2	0	-3	-1	3	.	.
CC1CCN(c2ccc(NC(=S)NC(=O)c3ccc(-c4cccc([N+](=O)[O-])c4)o3)cc2)CC1	-16	3	68	82*	-68	27	15*
Cc1cc(-c2nc3ccccc3s2)ccc1N	.	0	-5	.	5	.	.
COc1ccccc1C(=O)Nc1ccc(N2CCCCC2)cc1	-11	3	59	88*	-59	99*	.
CCN(C(=O)COC(=O)/C=C/c1ccccc1)C1CCCCC1	-25	0	8	-1	-8	.	.
CCOc1ccc(CCNC(=O)c2ccc(C)c(S(=O)(=O)N3CCOCC3)c2)cc1OCC	.	0	60	.	-60	.	.
c1ccc(-c2nc(NCCCn3ccnc3)c3ccccc3n2)cc1	-16	0	16	82*	-16	89*	76*
Cc1ccc(-c2csc(-c3c[nH]c4ccccc34)n2)c(C)c1	-5	0	39	106*	-39	115*	24*
COc1cccc(-c2nn(C)c3sc(C(=O)NCc4ccco4)cc23)c1	-44	2	32	95*	-32	130*	44*
COc1cc(-c2nc3ccc(C)cn3c2NCc2ccccc2)ccc1SC1CCCCC1	i	1	6	10	-6	.	.
Cc1nc(NC2=NCN(CCCN3CCOCC3)CN2)nc2c(C)cccc12	2	1	-21	125*	21	74*	.
CC(C)C[C@@H](CNCC(=O)[C@H](CC(C)C)NC(=O)c1[nH]cnc1C(=O)N[C@H](CN)CC(C)C)NC(=O)c1nc[nH]c1C(=O)N[C@@H](CC(=O)O)C(=O)O	.	1	-12	.	12	.	.
Cc1cc(C)n2c(=O)c3ccc(Cl)cc3nc2c1C#N	6	0	-17	28	17	.	.
